Positions of bridges follow the written chain, without caps; N, C: chain ends. Non-standard residues stand in square brackets, D forms with d. Residues, ends and D or L forms follow the SMILES beside them. Asu = N[C@@H](CCCCCC(=O)O)C(=O)O; Mpa = O=C(O)CCS

In experiment [1] the test system is Rattus norvegicus. The experiment can be described thus: Compound was tested for diuretic activity and the ratio of urine volume for treated over control animals was reported after infused at a dose of 0.5 ug/kg. The class given is functional. The method, boiled down: (§1)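 Male Sprague-Dawley rats (300-325 g) under halothane/lidocaine had femoral artery, femoral vein and bladder cannulated. After at least 1 h of recovery in restraint, they received Ringer's (1.2 mL/h), with 10-min urine collections over a 30-min control period. Infusion of 0.5 μg/kg per min for 30 min and a 30-min Ringer's recovery followed. Na+, K+ and Cl- were measured with an electrolyte analyzer, reported as treated minus control μmol/sample. Volume ratio is treated/control over three consecutive 10-min samples, six animals.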

For experiment [2], the species on record is Rattus norvegicus. The experiment can be described thus: Compound was tested for antihypertensive activity in 5/6 nephrectomized rats. It counts as functional. The method, boiled down:
(§2)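 Rats were anesthetized with halothane after skin infiltration with 2% lidocaine, and the femoral artery and vein were cannulated. After recovery, arterial pressure was recorded. A saline control period was followed by i.v. infusion in 30-min steps at 0.1, 0.2, 0.5 and 1.0 μg/kg per min (70 μL/kg per min). Hydralazine (100 μg/kg per min) was given for standardization. ED50 is in nmol/kg per min, from six animals.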

The species entered for experiment [3] is Rattus norvegicus. The experiment can be described thus: Compound was tested for the K+ excretion for treated over control animals, the electrolytes tested are. It counts as functional. The method, boiled down:
as §1

For experiment [4], the species on record is Rattus norvegicus. The experiment can be described thus: Compound was tested for the Cl- excretion for treated over control animals, the electrolytes tested are. It counts as functional. The method, boiled down: as §1
Experiment [5] concerns the target T1, Atrial natriuretic peptide receptor 3 (Mus musculus, UniProt P70180).
T1 sequence (P70180 whole entry): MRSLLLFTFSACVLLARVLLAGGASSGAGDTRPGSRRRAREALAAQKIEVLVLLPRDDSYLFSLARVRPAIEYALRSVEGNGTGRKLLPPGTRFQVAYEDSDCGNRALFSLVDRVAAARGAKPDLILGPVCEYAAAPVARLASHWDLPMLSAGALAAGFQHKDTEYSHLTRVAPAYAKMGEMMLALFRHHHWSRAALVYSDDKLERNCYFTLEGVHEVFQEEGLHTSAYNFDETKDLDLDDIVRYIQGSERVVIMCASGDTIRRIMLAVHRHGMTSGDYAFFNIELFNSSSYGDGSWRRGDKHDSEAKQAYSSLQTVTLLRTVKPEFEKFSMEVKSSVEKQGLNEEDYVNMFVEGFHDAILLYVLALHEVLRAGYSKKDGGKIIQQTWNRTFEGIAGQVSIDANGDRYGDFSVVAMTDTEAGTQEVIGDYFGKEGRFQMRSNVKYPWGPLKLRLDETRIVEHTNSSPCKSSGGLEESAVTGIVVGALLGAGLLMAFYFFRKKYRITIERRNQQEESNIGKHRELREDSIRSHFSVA
Briefly: Binding affinity was determined based on the displacement of [125]r-ANF (99-126) from binding sites on mouse fibroblasts (NIH 3T3) cells (Atrionatriuretic peptide receptor C).

The species entered for experiment [6] is Rattus norvegicus. The experiment can be described thus: Compound was tested for antihypertensive activity in DOCA nephrectomized rats. It counts as functional. The method, boiled down: as §2
Experiment [7] concerns the target T2, Atrial natriuretic peptide receptor 2 (Bos taurus, UniProt P46197).
T2 sequence (P46197 whole entry): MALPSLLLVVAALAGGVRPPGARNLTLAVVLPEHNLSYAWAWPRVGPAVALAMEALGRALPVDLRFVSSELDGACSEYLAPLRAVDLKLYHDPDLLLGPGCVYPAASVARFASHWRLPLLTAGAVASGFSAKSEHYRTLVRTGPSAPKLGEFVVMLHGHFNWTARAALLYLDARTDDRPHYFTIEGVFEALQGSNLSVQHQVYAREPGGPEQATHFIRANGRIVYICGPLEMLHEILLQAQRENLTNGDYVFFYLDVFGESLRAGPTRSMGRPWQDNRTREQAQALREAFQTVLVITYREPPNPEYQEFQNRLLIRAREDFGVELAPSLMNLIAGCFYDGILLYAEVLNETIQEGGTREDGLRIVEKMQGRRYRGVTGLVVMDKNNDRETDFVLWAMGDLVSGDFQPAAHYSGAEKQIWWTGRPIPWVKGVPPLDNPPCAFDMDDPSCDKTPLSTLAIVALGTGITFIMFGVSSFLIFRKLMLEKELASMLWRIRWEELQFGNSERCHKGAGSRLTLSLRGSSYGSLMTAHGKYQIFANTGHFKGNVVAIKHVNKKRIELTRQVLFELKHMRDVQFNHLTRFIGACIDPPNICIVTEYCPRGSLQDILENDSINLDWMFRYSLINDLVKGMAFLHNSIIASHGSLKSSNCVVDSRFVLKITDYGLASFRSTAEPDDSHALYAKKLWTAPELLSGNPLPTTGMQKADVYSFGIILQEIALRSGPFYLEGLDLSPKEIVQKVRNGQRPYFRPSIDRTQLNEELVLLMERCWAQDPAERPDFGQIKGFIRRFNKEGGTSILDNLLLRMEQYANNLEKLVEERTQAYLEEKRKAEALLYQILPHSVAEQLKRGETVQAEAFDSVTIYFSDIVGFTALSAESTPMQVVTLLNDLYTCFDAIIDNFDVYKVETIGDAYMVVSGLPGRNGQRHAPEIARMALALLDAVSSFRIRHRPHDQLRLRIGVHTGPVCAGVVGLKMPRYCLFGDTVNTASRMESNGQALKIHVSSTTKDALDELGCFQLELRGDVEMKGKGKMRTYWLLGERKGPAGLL
Briefly: Binding affinity was determined based on the displacement of [125]r-ANF (99-126) from binding sites on bovine adrenal zona glomerulosa cell membranes (Atrionatriuretic peptide receptor B).

The species named for experiment [8] is Oryctolagus cuniculus. The experiment can be described thus: Compound was tested for the inhibition of the stimulated contractions of the superfused rabbit thoracic aortic rings. The class given is functional, Aorta. The method, boiled down:
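Rabbit thoracic aorta rings (4 mm) were held isometrically at 10-g resting tension, superfused and precontracted with phenylephrine. Test peptide was added to the superfusate above the tissue in successively higher doses after each recovery. Doses were based on peptide content. EC50 came from the dose-response curve, mean of three determinations ± SEM.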

The species entered for experiment [9] is Rattus norvegicus. The experiment can be described thus: Compound was tested for the Na+ excretion for treated over control animals, the electrolytes tested are. The class given is functional. The method, boiled down: as §1
The species entered for experiment [10] is Rattus norvegicus. Briefly: Compound was tested for the Na+ excretion for treated over control animals. The class given is functional. The method, boiled down: as §1
The species entered for experiment [11] is Rattus norvegicus. The experiment can be described thus: Compound was tested for the Cl- excretion for treated over control animals. It counts as functional. The method, boiled down:
as §1

Experiment [12] is filed under the species Rattus norvegicus. Briefly: Compound was tested for the K+ excretion for treated over control animals. The class given is functional. The method, boiled down: as §1
For experiment [13], the species on record is Rattus norvegicus. The experiment can be described thus: Compound was tested for the Cl- excretion for treated over control animals. The class given is functional. The method, boiled down: as §1

With `CC[C@H](C)[C@@H]1NC(=O)[C@H](CCCN=C(N)N)NC(=O)[C@H](CC(=O)O)NC(=O)[C@H]([C@@H](C)CC)NC(=O)[C@H](CCCN=C(N)N)NC(=O)CNC(=O)CNC(=O)[C@H](Cc2ccccc2)NC(=O)CCSSC[C@@H](C(=O)N[C@@H](CC(N)=O)C(=O)N[C@@H](CO)C(=O)N[C@@H](Cc2ccccc2)C(=O)N[C@@H](CCCN=C(N)N)C(=O)N[C@@H](Cc2ccc(O)cc2)C(=O)O)NC(=O)CNC(=O)[C@H](CC(C)C)NC(=O)CNC(=O)[C@H](CO)NC(=O)[C@H](CCC(N)=O)NC(=O)[C@H](C)NC(=O)CNC1=O` ([Mpa]FGGRIDRIGAQSGLGCNSFRY-OH; disulfide 1-17), the Ratio in experiment [1] was found to be 1.7. The figures for the ED50 in experiment [2] and in experiment [6] were 1.5 nM/min/kg and 1.1 nM/min/kg, respectively. The Electrolyte excretion in [3] was 22.6 uM sample-1; in experiment [4], 52.9 uM sample-1; in experiment [9] it was 30.4 uM sample-1. In addition, the values for the IC50 in experiment [5] and in experiment [7] were 0.22 nM and 1.03 nM, respectively. The EC50 in [8] worked out at 1.1e-10 M 50ul-1.
In the case of `CC[C@H](C)[C@@H]1NC(=O)[C@H](CCCN=C(N)N)NC(=O)[C@H](CC(=O)O)NC(=O)[C@H]([C@@H](C)CC)NC(=O)[C@H](CCCN=C(N)N)NC(=O)CNC(=O)CNC(=O)[C@H](Cc2ccccc2)NC(=O)CCC=CC[C@@H](C(=O)N[C@@H](CC(N)=O)C(=O)N[C@@H](CO)C(=O)N[C@@H](Cc2ccccc2)C(=O)N[C@@H](CCCN=C(N)N)C(=O)N[C@@H](Cc2ccc(O)cc2)C(=O)O)NC(=O)CNC(=O)[C@H](CC(C)C)NC(=O)CNC(=O)[C@H](CO)NC(=O)[C@H](CCC(N)=O)NC(=O)[C@H](C)NC(=O)CNC1=O`, the Ratio in experiment [1] is recorded as 2.5. The ED50 in [2] was determined as 1.2 nM/min/kg. Moreover, the figures for the Electrolyte excretion in experiment [10], in [11] and in [12] were 0.4 uM sample-1, 7.3 umol/sample and 3.2 uM sample-1, respectively.
`CC[C@H](C)[C@@H]1NC(=O)[C@H](CCCN=C(N)N)NC(=O)[C@H](CC(=O)O)NC(=O)[C@H]([C@@H](C)CC)NC(=O)[C@H](CCCN=C(N)N)NC(=O)CNC(=O)CNC(=O)[C@H](Cc2ccccc2)NC(=O)CCCCC[C@@H](C(=O)N[C@@H](CC(N)=O)C(=O)N[C@@H](CO)C(=O)N[C@@H](Cc2ccccc2)C(=O)N[C@@H](CCCN=C(N)N)C(=O)N[C@@H](Cc2ccc(O)cc2)C(=O)O)NC(=O)CNC(=O)[C@H](CC(C)C)NC(=O)CNC(=O)[C@H](CO)NC(=O)[C@H](CCC(N)=O)NC(=O)[C@H](C)NC(=O)CNC1=O` (FGGRIDRIGAQSGLG[Asu]NSFRY-OH; lactam N-16): in experiment [1], the Ratio amounted to 2.1. The ED50 in experiment [2] turned out to be 5.7 nM/min/kg. Besides, the Electrolyte excretion was 4.8 uM sample-1 in experiment [10], 10 uM sample-1 in [13] and 0 uM sample-1 in experiment [12].

One may read the IC50 as the midpoint of a concentration-inhibition curve. Low readings indicate greater potency, high ones weaker potency.
